Test results taken from ChEMBL document CHEMBL5252538, “β-Lactam analogues of combretastatin A-4 prevent metabolic inactivation by glucuronidation in chemoresistant HT-29 colon cancer cells” (Eur J Med Chem, 2017).
Activity calls are given as the source filed them. The rule behind the calls is not given here.

What was measured:
HT-29 [1] = experiment: Induction of cell cycle arrest in human HT-29 cells assessed as accumulation of cells in sub-G1 phase at 0.5 uM incubated for 72 hrs by RNase/PI staining based flow cytometry analysis (reference value: 6%); format: functional
Summary of the method: (§1)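 HT-29 treated with vehicle (0.1% ethanol v/v) or compound at 0.5 µM for 24, 48 and 72 h. Adherent plus detached cells collected, fixed overnight in ice-cold 70% ethanol at −20 °C, stained with PI (50 µg/mL) plus RNase A (50 µg/mL) 30 min at 37 °C. 10,000 cells analysed by flow cytometry at 488 nm; sub-G1, G0/G1, G2/M gated on DNA content; mean of three experiments.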

[2] = Stability in phosphate buffer at pH 7.4 assessed as half life at 30 ug/ml measured for 24 hrs by analytical HPLC analysis; format: physicochemical; conditions: dose 30 µg/ml
[3] = Stability in phosphate buffer at pH 4 assessed as half life at 30 ug/ml measured for 24 hrs by analytical HPLC analysis; format: physicochemical; conditions: dose 30 µg/ml
[4] = Stability in phosphate buffer at pH 9 assessed as half life at 30 ug/ml measured for 24 hrs by analytical HPLC analysis; format: physicochemical; conditions: dose 30 µg/ml
MCF7 [5] = experiment: Antiproliferative activity against […] human MCF7 cells assessed as inhibition of cell growth incubated for 72 hrs by alamar blue assay; format: functional, cell-based; conditions: MCF7, 72 h
Summary of the method: (§2)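 Cells seeded 24 h before treatment (HL-60 4 × 10⁴, MCF-7 5 × 10³ per well), then given medium, vehicle (1% ethanol v/v) or serial dilutions (eight concentrations) for 72 h. Alamar Blue (10% v/v) added for 3–5 h at 37 °C in the dark, fluorescence read at ex 530/em 590 nm. Viability expressed relative to vehicle (100%), IC50 from dose–response curves; three experiments in triplicate.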

HL-60 [6] = experiment: Antiproliferative activity against […] human HL-60 cells assessed as inhibition of cell growth incubated for 72 hrs by alamar blue assay; format: functional, cell-based; conditions: HL-60, 72 h; summary of the method: as §2
HT-29 [7] = experiment: Antiproliferative activity against combretastatin A-4 resistant human HT-29 cells assessed as inhibition of cell growth incubated for 72 hrs by SRB assay; format: functional, cell-based; conditions: HT-29, 72 h
Summary of the method: (§3)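 HT-29 (DMEM Glutamax, 10% FBS) seeded at 1 × 10⁴ cells/well, treated after 24 h with vehicle (1% ethanol v/v) or serial dilutions (eight concentrations) for 72 h; viability measured by sulforhodamine B protocol. Percent viability relative to vehicle control, IC50 from dose–response curves; mean of three experiments in triplicate.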

[8] = test system: Panel NCI-60 (60 carcinoma cell lines); experiment: Antiproliferative activity against human panel NCI-60 (60 carcinoma cell lines) assessed as inhibition of cell growth at 10 uM incubated for 72 hrs by SRB assay; format: functional, cell-based
MCF7 [9] = experiment: Antiproliferative activity against human MCF7 cells assessed as inhibition of cell growth incubated for 72 hrs by SRB assay; format: functional
HT-29 [10] = experiment: Antiproliferative activity against human HT-29 cells assessed as inhibition of cell growth incubated for 72 hrs by SRB assay; format: functional; summary of the method: as §3
HL-60 [11] = experiment: Antiproliferative activity against human HL-60 cells assessed as inhibition of cell growth incubated for 72 hrs by SRB assay; format: functional
[12] = test system: Panel NCI-60 (60 carcinoma cell lines); experiment: Antiproliferative activity against human panel NCI-60 (60 carcinoma cell lines) incubated for 72 hrs by SRB assay; format: functional; conditions: read-out: LC50 (the source's name)
MCF7 [13] = experiment: Induction of cell cycle arrest in human MCF7 cells assessed as accumulation of cells at G2/M phase at 0.5 uM incubated for 24 hrs by RNase/PI staining based flow cytometry analysis (reference value: 24%); format: functional
MCF7 [14] = experiment: Induction of cell cycle arrest in human MCF7 cells assessed as accumulation of cells at sub-G1 phase at 0.5 uM incubated for 72 hrs by RNase/PI staining based flow cytometry analysis (reference value: 4%); format: functional
HT-29 [15] = experiment: Induction of cell cycle arrest in human HT-29 cells assessed as accumulation of cells at G2/M phase at 0.5 uM incubated for 72 hrs by RNase/PI staining based flow cytometry analysis relative to control; format: functional; summary of the method: as §1
HT-29 [16] = experiment: Induction of cell cycle arrest in human HT-29 cells assessed as reduction in cells in G0 phase at 0.5 uM incubated for 72 hrs by RNase/PI staining based flow cytometry analysis; format: functional; summary of the method: as §1
HT-29 [17] = experiment: Induction of cell cycle arrest in human HT-29 cells assessed as reduction in cells in S phase at 0.5 uM incubated for 72 hrs by RNase/PI staining based flow cytometry analysis; format: functional; summary of the method: as §1
HT-29 [18] = experiment: Induction of apoptosis in human HT-29 cells assessed as decrease in Mcl-1 protein expression at 0.1 to 1 uM incubated for 48 hrs by Western blot analysis; format: functional, cell-based; conditions: dose 0.1-1 µM
Summary of the method: (§4)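 HT-29 seeded at 1 × 10⁵ cells per T25 flask; left untreated, given vehicle (0.1% EtOH v/v) or compound at 0.1 or 1 µM for 48 h. Whole-cell lysates in RIPA with protease/phosphatase inhibitors, equal protein (BCA) on 12% SDS-PAGE, PVDF; probed for Mcl-1, PARP, Bax (1:1000), HRP secondary, ECL detection, GAPDH loading control; three independent occasions.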

HT-29 [19] = experiment: Induction of apoptosis in human HT-29 cells assessed as upregulation of Bax protein expression at 0.1 to 1 uM incubated for 48 hrs by Western blot analysis; format: functional, cell-based; conditions: dose 0.1-1 µM; summary of the method: as §4
HT-29 [20] = experiment: Induction of apoptosis in human HT-29 cells assessed as increase in PARP cleavage at 0.1 uM incubated for 48 hrs by Western blot analysis; format: functional, cell-based; summary of the method: as §4
Tubulin (Bos taurus) = Tubulin (Bos taurus) (UniProt Q6B856+Q862L2+Q862F3); experiment: Inhibition of bovine tubulin polymerisation assessed as fold reduction in Vmax at 10 uM measured every 30 secs for 30 mins by spectrophotometric method relative to control; format: protein assay
Tubulin (Homo sapiens) [21] = target: T1, Tubulin (Homo sapiens) (UniProt P68371+Q9H4B7+P0DPH7+P68366+Q13509+Q71U36+P04350+Q3ZCM7+P07437+P68363+Q9BQE3+Q6PEY2+Q13885+Q9BVA1+Q9BUF5); experiment: Induction of microtubule disruption in human MCF7 cells assessed as inhibition of microtubule formation at 0.5 uM incubated for 16 hrs by immunofluorescence based confocal microscopic analysis; format: cell-based
Summary of the method: (§5)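 MCF-7 seeded at 1 × 10⁵ cells/mL on chamber slides, treated 16 h with vehicle (1% ethanol v/v), CA-4 (0.1 µM) or compounds (0.5 µM). Paraformaldehyde fixation (4%, 20 min), Triton X-100 permeabilisation, BSA block, anti-α-tubulin-FITC (DM1A) plus Alexa Fluor 488, DAPI mounting; confocal imaging with identical settings per experiment; three independent occasions.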

Tubulin (Homo sapiens) [22] = target: T1, Tubulin (Homo sapiens); experiment: Induction of microtubule disruption in human MCF7 cells assessed as shrunken spindle shaped microtubule formation at 0.5 uM incubated for 16 hrs by immunofluorescence based confocal microscopic analysis; format: cell-based; summary of the method: as §5
Tubulin (Homo sapiens) [23] = target: T1, Tubulin (Homo sapiens); experiment: Induction of microtubule disruption in human MCF7 cells assessed as depolymerization of microtubules at 0.5 uM incubated for 16 hrs by immunofluorescence based confocal microscopic analysis; format: cell-based; summary of the method: as §5
Tubulin (Homo sapiens) [24] = target: T1, Tubulin (Homo sapiens); experiment: Induction of microtubule disruption in human HT-29 cells assessed as complete loss of microtubule structure at 0.5 uM incubated for 16 hrs by immunofluorescence based confocal microscopic analysis; format: cell-based
Summary of the method: (§6)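 Fixed in 4% paraformaldehyde, permeabilised in 0.5% Triton X-100, blocked in 5% BSA, stained with anti-α-tubulin-FITC (DM1A, 1:100, 2 h) and Alexa Fluor 488, DAPI counterstain; confocal imaging, three occasions.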

Tubulin (Homo sapiens) [25] = target: T1, Tubulin (Homo sapiens); experiment: Induction of microtubule disruption in human HT-29 cells assessed as appearance of multiple micronucleus at 0.5 uM incubated for 16 hrs by immunofluorescence based confocal microscopic analysis; format: cell-based; summary of the method: as §6
[26] = target: T2, Tubulin beta (Homo sapiens) (UniProt P68371+Q9H4B7+Q13509+P04350+Q3ZCM7+P07437+Q13885+Q9BVA1+Q9BUF5+A6NNZ2); experiment: Binding affinity to colchicine binding site of beta-tubulin in human MCF7 cells assessed as inhibition of beta-tubulin-EBI adduct formation at 10 uM pretreated for 2 hrs followed by EBI addition and measured after 1.5 hrs by Western blot analysis; format: cell-based; conditions: time 3.5 hrs
Summary of the method: (§7)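 Cells seeded at 5 × 10⁴/well, grown overnight, treated with vehicle (0.1% ethanol v/v) or compound (10 µM) for 2 h, then EBI (100 µM) added for 1.5 h. Cells washed with ice-cold PBS, lysed in Laemmli buffer, run on SDS-PAGE, blotted and probed for β-tubulin to detect the faster-migrating β-tubulin–EBI adduct; GAPDH reprobe for loading; three independent experiments.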

[27] = target: T2, Tubulin beta (Homo sapiens); experiment: Binding affinity to colchicine binding site of beta-tubulin in human HT-29 cells assessed as inhibition of beta-tubulin-EBI adduct formation at 10 uM pretreated for 2 hrs followed by EBI addition and measured after 1.5 hrs by Western blot analysis; format: cell-based; conditions: time 3.5 hrs; summary of the method: as §7

SMILES	half-life at 30 ug/ml [2] [h]	half-life at 30 ug/ml [3] [h]	half-life at 30 ug/ml [4] [h]	IC50 (MCF7 [5]) [nM]	IC50 (HL-60 [6]) [nM]	IC50 (HT-29 [7]) [nM]	inhibition [8]	GI50 (MCF7 [9]) [nM]	GI50 (HT-29 [10]) [nM]	GI50 (HL-60 [11]) [nM]	CC50 [12] [nM]	Activity (MCF7 [13]) [%]	Activity (MCF7 [14]) [%]	Activity (HT-29 [18])	Activity (HT-29 [19])	Activity (HT-29 [20])	fold change (FC) (Tubulin (Bos taurus))	Activity (Tubulin (Homo sapiens) [21])	Activity (Tubulin (Homo sapiens) [22])	Activity (Tubulin (Homo sapiens) [23])	also measured
COc1cc(N2C(=O)C(O)C2c2ccc(SC)cc2)cc(OC)c1OC (racemic)	> 24	16	16	5	15	15	Active	< 10	< 10	< 10	> 100000	70	12	Active	Active	Active	3.5	Active	Active	Active	Activity (HT-29 [1]): 15%; Activity (HT-29 [15]): 68%; Activity (HT-29 [16]): Active; Activity (HT-29 [17]): Active; Activity (Tubulin (Homo sapiens) [24]): Active; Activity (Tubulin (Homo sapiens) [25]): Active; inhibition [26]: Active; inhibition [27]: Active
COc1cc(N2C(=O)C(c3ccccc3)C2c2ccc(SC)cc2)cc(OC)c1OC (racemic)	15	10	8	65	59	56	Active	35	32	23	> 100000	65	11	Active	Active	Active	3.4	Active	Active	Active	–
